Measurements: PMC3880617 (Journal of medicinal chemistry, 2013)

Tests used:
[1] = Stability in solution by 31P{1H} NMR in deuterated solvents; assay type: physicochemical
[2] = system: non-tumorigenic human embryonic kidney cells HEK293T; settings: read-out: IC50 HEK-293T; cisplatin dissolved in H2O; ref [18]; cited from earlier work
plasmid (pBR322) DNA = test: Electrophoresis mobility shift assay with plasmid DNA; assay type: binding; settings: metal/DNAbp ratios 0.25-2.0; 37 °C, 20 h
In short: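 Supercoiled pBR322 (20 μg/mL) in 5 mM Tris/HCl, 50 mM NaClO4, pH 7.39, incubated with test compound at […] metal complex:DNAbp ratios for 20 h at 37 °C in the dark. Untreated DNA and cisplatin-DNA were the controls. Samples were run on 1% agarose in TAE for 1.5 h at 80 V and stained with GelRed for 30 min. Read-out: ratio at which the two plasmid forms coalesce.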

[3] = system: human breast cancer cell line MCF7; settings: read-out: IC50 MCF7; cisplatin dissolved in H2O; ref [18]; cited from earlier work
[4] = system: A2780cisR (cisplatin resistant variant of A2780); settings: read-out: IC50 A2780cisR; cisplatin dissolved in H2O; ref [18]; cited from earlier work
[5] = system: human ovarian cancer A2780 cell line; settings: read-out: IC50 A2780; cisplatin dissolved in H2O; ref [18]; cited from earlier work

half-life in d6-DMSO solution [1]	Compound	IC50 [2]	effect on electrophoretic mobility of pBR322 plasmid forms (plasmid (pBR322) DNA)	IC50 [3]	IC50 [4]	IC50 [5]
weeks	[{Cp-P(Ph2)=NH-Ph}2Fe](AuCl4)2 [compound 4]					
	N.N.[Cl][Pt][Cl] [cisplatin]	11 ± 2.9 µM	decrease in mobility of the CCC form and an increase in mobility of the OC form	20 ± 3 µM	35 ± 7 µM	1.9 ± 0.6 µM
